Reference: ChEMBL document CHEMBL2086252, “Syntheses and evaluation of anticonvulsant activity of novel branched alkyl carbamates” (J Med Chem, 2012)
Calls of active or inactive are those of the source. The rule behind the calls is not given here.

Tests used:
Mus musculus [1] = test: Neurotoxicity in albino CF1 mouse assessed as minimal motor impairment at 100 mg/kg, ip after 4 hrs by rotarod test; type: toxicity, organism-based; parameters: dose 100 mg/kg, route intraperitoneal; conditions: in vivo
Summary of the method: (§1)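 Mice dosed ip at 30, 100 or 300 mg/kg, then tested 0.5 h and 4 h after administration in the MES or scMet test. Protection was recorded as animals protected over animals tested. Neurotoxicity was recorded as motor impairment or sedation, as animals affected over animals tested.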

Rattus norvegicus [2] = test: Neurotoxicity in pilocarpine-induced status epilepticus Sprague-Dawley albino rat model assessed as minimal motor impairment at 100 mg/kg, ip after 0.25 hr by rotarod test; type: toxicity, organism-based; parameters: dose 100 mg/kg, route intraperitoneal; conditions: in vivo
Mus musculus [3] = test: Anticonvulsant activity in albino CF1 mouse assessed as protection against subcutaneous metrazol-induced seizures at 300 mg/kg, ip after 0.5 hrs; type: functional, organism-based; parameters: dose 300 mg/kg; summary of the method: as §1
Mus musculus [4] = test: Neurotoxicity in albino CF1 mouse assessed as minimal motor impairment at 30 mg/kg, ip after 0.5 hrs by rotarod test; type: toxicity, organism-based; parameters: dose 30 mg/kg, route intraperitoneal; conditions: in vivo; summary of the method: as §1
Mus musculus [5] = test: Anticonvulsant activity in albino CF1 mouse assessed as protection against maximal electroshock-induced seizures at 30 mg/kg, ip after 4 hrs; type: functional, organism-based; parameters: dose 30 mg/kg; summary of the method: as §1
Mus musculus [6] = test: Anticonvulsant activity in albino CF1 mouse assessed as protection against maximal electroshock-induced seizures at 100 mg/kg, ip after 0.5 hrs; type: functional, organism-based; parameters: dose 100 mg/kg; summary of the method: as §1
Mus musculus [7] = test: Anticonvulsant activity in albino CF1 mouse assessed as protection against subcutaneous metrazol-induced seizures at 30 mg/kg, ip after 0.5 hrs; type: functional, organism-based; parameters: dose 30 mg/kg; summary of the method: as §1
Rattus norvegicus [8] = test: Neurotoxicity in pilocarpine-induced status epilepticus Sprague-Dawley albino rat model assessed as minimal motor impairment at 30 mg/kg, ip after 4 hrs by rotarod test; type: toxicity, organism-based; parameters: dose 30 mg/kg, route intraperitoneal; conditions: in vivo
Summary of the method: (§2)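 Rat pilocarpine status epilepticus model: test carbamate given at 0 or 30 min after the first observed Racine stage 3 motor seizure, which marks SE onset. Neurotoxicity was scored within the same model.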

Mus musculus [9] = test: Anticonvulsant activity in albino CF1 mouse assessed as protection against maximal electroshock-induced seizures at 30 mg/kg, ip after 0.5 hrs; type: functional, organism-based; parameters: dose 30 mg/kg; summary of the method: as §1
Mus musculus [10] = test: Anticonvulsant activity in albino CF1 mouse assessed as protection against subcutaneous metrazol-induced seizures at 300 mg/kg, ip after 4 hrs; type: functional, organism-based; parameters: dose 300 mg/kg; summary of the method: as §1
Rattus norvegicus [11] = test: Anticonvulsant activity in Sprague-Dawley albino rat assessed as protection against pilocarpine-induced status epilepticus at 65 mg/kg, ip; type: functional, organism-based; parameters: dose 65 mg/kg
Summary of the method: (§3)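 Pilocarpine status epilepticus model in rats. Number and severity of convulsive seizures were observed behaviourally.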

Mus musculus [12] = test: Neurotoxicity in albino CF1 mouse assessed as minimal motor impairment at 30 mg/kg, ip after 4 hrs by rotarod test; type: toxicity, organism-based; parameters: dose 30 mg/kg, route intraperitoneal; conditions: in vivo; summary of the method: as §1
Rattus norvegicus [13] = test: Neurotoxicity in pilocarpine-induced status epilepticus Sprague-Dawley albino rat model assessed as minimal motor impairment at 100 mg/kg, ip after 0.5 hrs by rotarod test; type: toxicity, organism-based; parameters: dose 100 mg/kg, route intraperitoneal; conditions: in vivo
Rattus norvegicus [14] = test: Neurotoxicity in pilocarpine-induced status epilepticus Sprague-Dawley albino rat model assessed as minimal motor impairment at 65 mg/kg, ip after 0.5 hrs by rotarod test; type: toxicity, organism-based; parameters: dose 65 mg/kg, route intraperitoneal; conditions: in vivo; summary of the method: as §2
Mus musculus [15] = test: Anticonvulsant activity in albino CF1 mouse assessed as protection against maximal electroshock-induced seizures at 300 mg/kg, ip after 0.5 hrs; type: functional, organism-based; parameters: dose 300 mg/kg; summary of the method: as §1
Rattus norvegicus [16] = test: Neurotoxicity in pilocarpine-induced status epilepticus Sprague-Dawley albino rat model assessed as minimal motor impairment at 30 mg/kg, ip after 2 hrs by rotarod test; type: toxicity, organism-based; parameters: dose 30 mg/kg, route intraperitoneal; conditions: in vivo; summary of the method: as §2
Mus musculus [17] = test: Anticonvulsant activity in albino CF1 mouse assessed as protection against subcutaneous metrazol-induced seizures at 30 mg/kg, ip after 4 hrs; type: functional, organism-based; parameters: dose 30 mg/kg; summary of the method: as §1
Mus musculus [18] = test: Anticonvulsant activity in albino CF1 mouse assessed as protection against maximal electroshock-induced seizures at 300 mg/kg, ip after 4 hrs; type: functional, organism-based; parameters: dose 300 mg/kg; summary of the method: as §1
Mus musculus [19] = test: Neurotoxicity in albino CF1 mouse assessed as minimal motor impairment at 300 mg/kg, ip after 0.5 hrs by rotarod test; type: toxicity, organism-based; parameters: dose 300 mg/kg, route intraperitoneal; conditions: in vivo; summary of the method: as §1
Mus musculus [20] = test: Anticonvulsant activity in albino CF1 mouse assessed as protection against subcutaneous metrazol-induced seizures at 100 mg/kg, ip after 0.5 hrs; type: functional, organism-based; parameters: dose 100 mg/kg; summary of the method: as §1
Rattus norvegicus [21] = test: Neurotoxicity in pilocarpine-induced status epilepticus Sprague-Dawley albino rat model assessed as minimal motor impairment at 30 mg/kg, ip after 0.5 hrs by rotarod test; type: toxicity, organism-based; parameters: dose 30 mg/kg, route intraperitoneal; conditions: in vivo; summary of the method: as §2
Mus musculus [22] = test: Neurotoxicity in albino CF1 mouse assessed as minimal motor impairment at 300 mg/kg, ip after 4 hrs by rotarod test; type: toxicity, organism-based; parameters: dose 300 mg/kg, route intraperitoneal; conditions: in vivo; summary of the method: as §1
Mus musculus [23] = test: Anticonvulsant activity in albino CF1 mouse assessed as protection against subcutaneous metrazol-induced seizures at 100 mg/kg, ip after 4 hrs; type: functional, organism-based; parameters: dose 100 mg/kg; summary of the method: as §1
Rattus norvegicus [24] = test: Neurotoxicity in pilocarpine-induced status epilepticus Sprague-Dawley albino rat model assessed as minimal motor impairment at 30 mg/kg, ip after 1 hr by rotarod test; type: toxicity, organism-based; parameters: dose 30 mg/kg, route intraperitoneal; conditions: in vivo; summary of the method: as §2
Mus musculus [25] = test: Anticonvulsant activity in albino CF1 mouse assessed as protection against maximal electroshock-induced seizures at 100 mg/kg, ip after 4 hrs; type: functional, organism-based; parameters: dose 100 mg/kg; summary of the method: as §1
Rattus norvegicus [26] = test: Neurotoxicity in pilocarpine-induced status epilepticus Sprague-Dawley albino rat model assessed as minimal motor impairment at 100 mg/kg, ip after 4 hrs by rotarod test; type: toxicity, organism-based; parameters: dose 100 mg/kg, route intraperitoneal; conditions: in vivo
Rattus norvegicus [27] = test: Anticonvulsant activity in ip dosed Sprague-Dawley albino rat assessed as protection against pilocarpine-induced status epilepticus after 0.5 hrs; type: functional; summary of the method: as §3
Rattus norvegicus [28] = test: Neurotoxicity in pilocarpine-induced status epilepticus Sprague-Dawley albino rat model assessed as minimal motor impairment at 30 mg/kg, ip after 0.25 hr by rotarod test; type: toxicity, organism-based; parameters: dose 30 mg/kg, route intraperitoneal; conditions: in vivo; summary of the method: as §2
Rattus norvegicus [29] = test: Neurotoxicity in pilocarpine-induced status epilepticus Sprague-Dawley albino rat model assessed as minimal motor impairment at 100 mg/kg, ip after 2 hrs by rotarod test; type: toxicity, organism-based; parameters: dose 100 mg/kg, route intraperitoneal; conditions: in vivo

## CCC(C)C(COC(N)=O)C(C)C (racemic)
Mus musculus [1]
  Activity: Non-toxic
Rattus norvegicus [2]
  Activity: Toxic
Mus musculus [3]
  Activity: Active
Mus musculus [4]
  Activity: Non-toxic
Mus musculus [5]
  Activity: inactive
Mus musculus [6]
  Activity: Active
Mus musculus [7]
  Activity: inactive
Rattus norvegicus [8]
  Activity: Non-toxic
Mus musculus [9]
  Activity: inactive
Mus musculus [10]
  Activity: inactive
Rattus norvegicus [11]
  Activity: Active
Mus musculus [12]
  Activity: Non-toxic
Rattus norvegicus [13]
  Activity: Toxic
Rattus norvegicus [14]
  Activity: Non-toxic
Mus musculus [15]
  Activity: Active
Rattus norvegicus [16]
  Activity: Non-toxic
Mus musculus [17]
  Activity: inactive
Mus musculus [18]
  Activity: inactive
Mus musculus [19]
  Activity: Toxic
Mus musculus [20]
  Activity: Active
Rattus norvegicus [21]
  Activity: Non-toxic
Mus musculus [22]
  Activity: Non-toxic
Mus musculus [23]
  Activity: inactive
Rattus norvegicus [24]
  Activity: Non-toxic
Mus musculus [25]
  Activity: inactive
Rattus norvegicus [26]
  Activity: Non-toxic
Rattus norvegicus [27]
  ED50: 114 mg/kg
  ED97: 199 mg/kg
Rattus norvegicus [28]
  Activity: Non-toxic
Rattus norvegicus [29]
  Activity: Non-toxic
